ChEMBL document CHEMBL1772954, “Antifungal, cytotoxic and SAR studies of a series of N-alkyl, N-aryl and N-alkylphenyl-1,4-pyrrolediones and related compounds” (Bioorg Med Chem, 2011)
≈ marks a conversion by molar mass, not a printed value.

Experiments:
Type in all cases: functional
Trichophyton rubrum = test: Antifungal activity against Trichophyton rubrum C 113 2000
Summary of the method: (§1)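 Dermatophytes tested by CLSI M38-A2 microdilution in MOPS-buffered RPMI-1640 at pH 7.0. Inoculum 1-5 × 10^3 CFU/mL; compounds 250 to 0.24 µg/ml in twofold steps, final DMSO <1%. Incubated at 28 °C in a moist, dark chamber and read according to control growth. MIC is the lowest concentration with complete inhibition. MFC is the lowest concentration with no growth after duplicate subculture on SDA.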

Candida tropicalis = test: Antifungal activity against Candida tropicalis C 131 2000
Summary of the method: (§2)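 CLSI M27-A3 broth microdilution in RPMI-1640 buffered to pH 7.0 with MOPS. Inoculum 1-5 × 10^3 CFU/mL. Compound twofold dilutions from 250 to 0.24 µg/ml, final DMSO <1%. Incubated at 35 °C in a moist, dark chamber and read at 48 h. MIC is the lowest concentration giving total growth inhibition. For MFC, 5 µL from clear wells was plated in duplicate on SDA; MFC is the lowest concentration with no growth.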

Cryptococcus neoformans = test: Antifungal activity against Cryptococcus neoformans ATCC 32264; summary of the method: as §2
Saccharomyces cerevisiae = test: Antifungal activity against Saccharomyces cerevisiae ATCC 9763; summary of the method: as §2
Candida albicans = test: Antifungal activity against Candida albicans ATCC 10213; summary of the method: as §2
Aspergillus fumigatus = test: Antifungal activity against Aspergillus fumigatus ATCC 26934
Summary of the method: (§3)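 Broth microdilution per CLSI M38-A2 in RPMI-1640 with MOPS at pH 7.0. Inoculum 1-5 × 10^3 CFU/mL, with twofold compound dilutions spanning 250-0.24 µg/ml (final DMSO <1%). Plates incubated at 35 °C, moist and dark, and read when the control fungus had grown. MIC is total growth inhibition. MFC comes from subculturing clear wells in duplicate onto SDA.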

Aspergillus niger = test: Antifungal activity against Aspergillus niger ATCC 9029; summary of the method: as §3
Nannizzia gypsea = test: Antifungal activity against Microsporum gypseum C 115 2000; summary of the method: as §1
Aspergillus flavus = test: Antifungal activity against Aspergillus flavus ATCC 9170; summary of the method: as §3
[1] = test system: Trichophyton mentagrophytes; test: Antifungal activity against Trichophyton mentagrophytes ATCC 9972; summary of the method: as §1

MIC (Trichophyton rubrum)	MIC (Candida tropicalis)	MIC (Cryptococcus neoformans)	MIC (Saccharomyces cerevisiae)	MIC (Candida albicans)	MIC (Aspergillus fumigatus)	MIC (Aspergillus niger)	MIC (Nannizzia gypsea)	MIC (Aspergillus flavus)	MIC [1]	SMILES	MFC (Trichophyton rubrum)	MFC (Candida tropicalis)	MFC (Cryptococcus neoformans)	MFC (Saccharomyces cerevisiae)	MFC (Candida albicans)	MFC (Aspergillus fumigatus)	MFC (Aspergillus niger)	MFC (Nannizzia gypsea)	MFC (Aspergillus flavus)	MFC [1]
> 250 µg/mL	> 250 µg/mL	> 250 µg/mL	> 250 µg/mL	> 250 µg/mL	> 250 µg/mL	> 250 µg/mL	> 250 µg/mL	> 250 µg/mL	> 250 µg/mL	O=C1C(c2ccccc2)=C(c2ccccc2)C(=O)N1CCCc1ccccc1	> 250 µg/mL	> 250 µg/mL	> 250 µg/mL	> 250 µg/mL	> 250 µg/mL	> 250 µg/mL	> 250 µg/mL	> 250 µg/mL	> 250 µg/mL	> 250 µg/mL
> 250 µg/mL	> 250 µg/mL	> 250 µg/mL	> 250 µg/mL	> 250 µg/mL	> 250 µg/mL	> 250 µg/mL	> 250 µg/mL	> 250 µg/mL	> 250 µg/mL	O=C1C(Cl)=C(Cl)C(=O)N1c1ccccc1	> 250 µg/mL	> 250 µg/mL	> 250 µg/mL	> 250 µg/mL	> 250 µg/mL	> 250 µg/mL	> 250 µg/mL	> 250 µg/mL	> 250 µg/mL	> 250 µg/mL
62.5 µg/mL (≈ 290 µM)	125 µg/mL (≈ 581 µM)	125 µg/mL (≈ 581 µM)	250 µg/mL (≈ 1160 µM)	125 µg/mL (≈ 581 µM)	> 250 µg/mL	> 250 µg/mL	125 µg/mL (≈ 581 µM)	> 250 µg/mL	125 µg/mL (≈ 581 µM)	CC1=C(C)C(=O)N(Cc2ccccc2)C1=O	125 µg/mL (≈ 581 µM)	> 250 µg/mL	250 µg/mL (≈ 1160 µM)	> 250 µg/mL	> 250 µg/mL	> 250 µg/mL	> 250 µg/mL	250 µg/mL (≈ 1160 µM)	> 250 µg/mL	250 µg/mL (≈ 1160 µM)
62.5 µg/mL (≈ 273 µM)	> 250 µg/mL	250 µg/mL (≈ 1090 µM)	> 250 µg/mL	> 250 µg/mL	> 250 µg/mL	> 250 µg/mL	250 µg/mL (≈ 1090 µM)	> 250 µg/mL	250 µg/mL (≈ 1090 µM)	CC1=C(C)C(=O)N(CCc2ccccc2)C1=O	250 µg/mL (≈ 1090 µM)	> 250 µg/mL	> 250 µg/mL	> 250 µg/mL	> 250 µg/mL	> 250 µg/mL	> 250 µg/mL	> 250 µg/mL	> 250 µg/mL	> 250 µg/mL
62.5 µg/mL (≈ 257 µM)	> 250 µg/mL	125 µg/mL (≈ 514 µM)	> 250 µg/mL	> 250 µg/mL	> 250 µg/mL	> 250 µg/mL	125 µg/mL (≈ 514 µM)	> 250 µg/mL	250 µg/mL (≈ 1030 µM)	CC1=C(C)C(=O)N(CCCc2ccccc2)C1=O	250 µg/mL (≈ 1030 µM)	> 250 µg/mL	250 µg/mL (≈ 1030 µM)	> 250 µg/mL	> 250 µg/mL	> 250 µg/mL	> 250 µg/mL	250 µg/mL (≈ 1030 µM)	> 250 µg/mL	> 250 µg/mL
125 µg/mL (≈ 486 µM)	> 250 µg/mL	> 250 µg/mL	> 250 µg/mL	> 250 µg/mL	> 250 µg/mL	> 250 µg/mL	250 µg/mL (≈ 972 µM)	> 250 µg/mL	125 µg/mL (≈ 486 µM)	CC1=C(C)C(=O)N(CCCCc2ccccc2)C1=O	250 µg/mL (≈ 972 µM)	> 250 µg/mL	> 250 µg/mL	> 250 µg/mL	> 250 µg/mL	> 250 µg/mL	> 250 µg/mL	> 250 µg/mL	> 250 µg/mL	> 250 µg/mL
> 250 µg/mL	> 250 µg/mL	> 250 µg/mL	> 250 µg/mL	> 250 µg/mL	> 250 µg/mL	> 250 µg/mL	> 250 µg/mL	> 250 µg/mL	> 250 µg/mL	O=C1C(c2ccccc2)=C(c2ccccc2)C(=O)N1c1ccccc1	> 250 µg/mL	> 250 µg/mL	> 250 µg/mL	> 250 µg/mL	> 250 µg/mL	> 250 µg/mL	> 250 µg/mL	> 250 µg/mL	> 250 µg/mL	> 250 µg/mL
> 250 µg/mL	> 250 µg/mL	> 250 µg/mL	> 250 µg/mL	> 250 µg/mL	> 250 µg/mL	> 250 µg/mL	> 250 µg/mL	> 250 µg/mL	> 250 µg/mL	O=C1C(c2ccccc2)=C(c2ccccc2)C(=O)N1Cc1ccccc1	> 250 µg/mL	> 250 µg/mL	> 250 µg/mL	> 250 µg/mL	> 250 µg/mL	> 250 µg/mL	> 250 µg/mL	> 250 µg/mL	> 250 µg/mL	> 250 µg/mL
> 250 µg/mL	> 250 µg/mL	> 250 µg/mL	> 250 µg/mL	> 250 µg/mL	> 250 µg/mL	> 250 µg/mL	> 250 µg/mL	> 250 µg/mL	> 250 µg/mL	O=C1C(c2ccccc2)=C(c2ccccc2)C(=O)N1CCc1ccccc1	> 250 µg/mL	> 250 µg/mL	> 250 µg/mL	> 250 µg/mL	> 250 µg/mL	> 250 µg/mL	> 250 µg/mL	> 250 µg/mL	> 250 µg/mL	> 250 µg/mL
> 250 µg/mL	> 250 µg/mL	> 250 µg/mL	> 250 µg/mL	> 250 µg/mL	> 250 µg/mL	> 250 µg/mL	> 250 µg/mL	> 250 µg/mL	> 250 µg/mL	O=C1C(c2ccccc2)=C(c2ccccc2)C(=O)N1CCCCc1ccccc1	> 250 µg/mL	> 250 µg/mL	> 250 µg/mL	> 250 µg/mL	> 250 µg/mL	> 250 µg/mL	> 250 µg/mL	> 250 µg/mL	> 250 µg/mL	> 250 µg/mL
250 µg/mL (≈ 1070 µM)	> 250 µg/mL	> 250 µg/mL	> 250 µg/mL	–	> 250 µg/mL	> 250 µg/mL	250 µg/mL (≈ 1070 µM)	> 250 µg/mL	> 250 µg/mL	O=C(O)/C=C\C(=O)NCCCc1ccccc1	> 250 µg/mL	> 250 µg/mL	> 250 µg/mL	> 250 µg/mL	> 250 µg/mL	> 250 µg/mL	> 250 µg/mL	> 250 µg/mL	> 250 µg/mL	> 250 µg/mL
62.5 µg/mL (≈ 327 µM)	> 250 µg/mL	> 250 µg/mL	125 µg/mL (≈ 654 µM)	–	> 250 µg/mL	> 250 µg/mL	125 µg/mL (≈ 654 µM)	> 250 µg/mL	250 µg/mL (≈ 1310 µM)	O=C(O)/C=C\C(=O)Nc1ccccc1	250 µg/mL (≈ 1310 µM)	> 250 µg/mL	> 250 µg/mL	> 250 µg/mL	> 250 µg/mL	> 250 µg/mL	> 250 µg/mL	> 250 µg/mL	> 250 µg/mL	> 250 µg/mL
> 250 µg/mL	> 250 µg/mL	> 250 µg/mL	> 250 µg/mL	–	> 250 µg/mL	> 250 µg/mL	> 250 µg/mL	> 250 µg/mL	> 250 µg/mL	O=C(O)/C=C\C(=O)NCCCCc1ccccc1	> 250 µg/mL	> 250 µg/mL	> 250 µg/mL	> 250 µg/mL	> 250 µg/mL	> 250 µg/mL	> 250 µg/mL	> 250 µg/mL	> 250 µg/mL	> 250 µg/mL
> 250 µg/mL	> 250 µg/mL	> 250 µg/mL	250 µg/mL (≈ 1220 µM)	–	> 250 µg/mL	> 250 µg/mL	> 250 µg/mL	> 250 µg/mL	> 250 µg/mL	O=C(O)/C=C\C(=O)NCc1ccccc1	> 250 µg/mL	> 250 µg/mL	> 250 µg/mL	> 250 µg/mL	> 250 µg/mL	> 250 µg/mL	> 250 µg/mL	> 250 µg/mL	> 250 µg/mL	> 250 µg/mL
250 µg/mL (≈ 1140 µM)	> 250 µg/mL	> 250 µg/mL	> 250 µg/mL	–	> 250 µg/mL	> 250 µg/mL	250 µg/mL (≈ 1140 µM)	> 250 µg/mL	> 250 µg/mL	O=C(O)/C=C\C(=O)NCCc1ccccc1	> 250 µg/mL	> 250 µg/mL	> 250 µg/mL	> 250 µg/mL	> 250 µg/mL	> 250 µg/mL	> 250 µg/mL	> 250 µg/mL	> 250 µg/mL	> 250 µg/mL
62.5 µg/mL (≈ 311 µM)	> 250 µg/mL	125 µg/mL (≈ 621 µM)	> 250 µg/mL	> 250 µg/mL	> 250 µg/mL	> 250 µg/mL	250 µg/mL (≈ 1240 µM)	> 250 µg/mL	125 µg/mL (≈ 621 µM)	CC1=C(C)C(=O)N(c2ccccc2)C1=O	125 µg/mL (≈ 621 µM)	> 250 µg/mL	250 µg/mL (≈ 1240 µM)	> 250 µg/mL	> 250 µg/mL	> 250 µg/mL	> 250 µg/mL	> 250 µg/mL	> 250 µg/mL	250 µg/mL (≈ 1240 µM)
0.01 µg/mL (≈ 0.0343 µM)	–	–	–	–	–	–	0.03 µg/mL (≈ 0.103 µM)	–	0.03 µg/mL (≈ 0.103 µM)	CN(C/C=C/C#CC(C)(C)C)Cc1cccc2ccccc12 [TERBINAFINE]	0.03 µg/mL (≈ 0.103 µM)	–	–	–	–	–	–	0.06 µg/mL (≈ 0.206 µM)	–	0.06 µg/mL (≈ 0.206 µM)
